Experiments:
Rattus norvegicus [1] = experiment: Effect on HVA level in rat brain striatum regions at a dose of 27 uM/kg sc 60 min before death; assay type: functional, organism-based
Summary of the method: (§1)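 They were killed 60 min later. DOPAC and HVA were measured by HPLC in limbic and striatal brain portions. Values are percent of control means ± standard error of the mean.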

Rattus norvegicus [2] = species: Rattus norvegicus; experiment: Low dose of compound giving significant reduction and increase in motor activity without pretreatment was determined; motor activity 41% of control was observed at the lowest dose; assay type: functional
Summary of the method: (§2)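 Non-pretreated male Sprague-Dawley rats received the compound sc in the neck (n = 4). They were placed singly in test cages and put into motility meters 5 min later. Motor activity was recorded over 5-35 min. The dose reported is the lowest giving a significant reduction or increase in activity, expressed as percent of controls.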

Rattus norvegicus [3] = experiment: Effect on DOPAC level in rat brain striatum regions at a dose of 27 uM/kg sc 60 min before death; assay type: functional, organism-based; summary of the method: as §1
Rattus norvegicus [4] = experiment: Half-maximal decrease of DOPA accumulation (no reserpine pretreatment) in the striatum of rat brain at dose 0.24 uM/kg; assay type: functional; design: scale not given: the % may be the effect or the level left
Summary of the method: (§3)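 Male Sprague-Dawley rats (200-300 g), not pretreated, received the drug sc in the neck, dissolved in saline. NSD 1015 (100 mg/kg) followed 35 min later. Dopa accumulation was measured in limbic and striatal portions. […] Statistics by Student's t test.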

Rattus norvegicus [5] = experiment: (§4) Effect on DOPAC level in limbic system of rat brain at a dose of 27 uM/kg sc 60 min before death; assay type: functional, organism-based; summary of the method: as §1
Rattus norvegicus [6] = species: Rattus norvegicus; experiment: […] without pretreatment was determined; motor activity 137% of control was observed at the highest dose; assay type: functional
Rattus norvegicus [7] = experiment: Motor activity with reserpine pretreatment at dose 3.3 uM/kg; assay type: functional
Rattus norvegicus [8] = experiment: Half-maximal decrease of DOPA accumulation (no reserpine pretreatment) in the limbic system of rat brain at dose 0.98 uM/kg; assay type: functional; design: scale not given: the % may be the effect or the level left; summary of the method: as §3
Rattus norvegicus [9] = species: Rattus norvegicus; experiment: Half-maximal decrease of DOPA accumulation upon reserpine pretreatment in the corpus striatum of rat brain; assay type: functional
Rattus norvegicus [10] = experiment: Effect on HVA level in rat brain limbic regions at a dose of 27 uM/kg sc 60 min before death; assay type: functional, organism-based; summary of the method: as §1
Rattus norvegicus [11] = experiment: as §4; assay type: functional, organism-based; remark: listed apart in the source
Summary of the method: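 Male Sprague-Dawley rats (200-300 g) got a single sc dose of 27 μmol/kg, dissolved in saline. They were killed 60 min later. DOPAC and HVA were measured by HPLC in limbic and striatal brain portions. Values are percent of control means ± standard error of the mean.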

Rattus norvegicus [12] = experiment: Half-maximal decrease of DOPA accumulation (no reserpine pretreatment) in the striatum of rat brain at dose 0.98 uM/kg; assay type: functional; design: scale not given: the % may be the effect or the level left; summary of the method: as §3
Rattus norvegicus [13] = species: Rattus norvegicus; experiment: Low dose of compound giving significant reduction and increase in motor activity without pretreatment was determined; motor activity 53% of control was observed at the lowest dose; assay type: functional; summary of the method: as §2
Rattus norvegicus [14] = experiment: Motor activity with reserpine pretreatment at dose 53 uM/kg; assay type: functional
Rattus norvegicus [15] = experiment: Half-maximal decrease of DOPA accumulation (no reserpine pretreatment) in the limbic system of rat brain at dose 3.9 uM/kg; assay type: functional; design: scale not given: the % may be the effect or the level left; summary of the method: as §3
Rattus norvegicus [16] = species: Rattus norvegicus; experiment: Low dose of compound giving significant reduction and increase in motor activity without pretreatment was determined; motor activity 75% of control was observed at the lowest dose; assay type: functional; summary of the method: as §2
Rattus norvegicus [17] = experiment: Motor activity with reserpine pretreatment at dose 13 uM/kg; assay type: functional
Rattus norvegicus [18] = species: Rattus norvegicus; experiment: High dose of compound giving significant reduction and increase in motor activity without pretreatment was determined; motor activity 230% of control was observed at the highest dose; assay type: functional; summary of the method: as §2
Rattus norvegicus [19] = experiment: Half-maximal decrease of DOPA accumulation (no reserpine pretreatment) in the striatum of rat brain at dose 0.8 uM/kg; assay type: functional; design: scale not given: the % may be the effect or the level left; summary of the method: as §3
Rattus norvegicus [20] = experiment: Half-maximal decrease of DOPA accumulation (no reserpine pretreatment) in the limbic system of rat brain at dose 0.8 uM/kg; assay type: functional; design: scale not given: the % may be the effect or the level left; summary of the method: as §3
Rattus norvegicus [21] = experiment: Motor activity with reserpine pretreatment at dose 133 umol/kg; assay type: functional
Rattus norvegicus [22] = species: Rattus norvegicus; experiment: Half-maximal decrease of DOPA accumulation upon reserpine pretreatment in the limbic system of rat brain; assay type: functional
Rattus norvegicus [23] = experiment: Half-maximal decrease of DOPA accumulation (no reserpine pretreatment) in the limbic system of rat brain at dose 227 uM/kg; assay type: functional; design: scale not given: the % may be the effect or the level left; summary of the method: as §3
Rattus norvegicus [24] = species: Rattus norvegicus; experiment: […] without pretreatment was determined; motor activity 40% of control was observed at the highest dose; assay type: functional
Rattus norvegicus [25] = experiment: Half-maximal decrease of DOPA accumulation (no reserpine pretreatment) in the striatum of rat brain at dose 227 uM/kg; assay type: functional; design: scale not given: the % may be the effect or the level left; summary of the method: as §3
Rattus norvegicus [26] = experiment: Motor activity with reserpine pretreatment at dose 100 uM/kg; assay type: functional
Rattus norvegicus [27] = experiment: Motor activity with reserpine pretreatment at dose 265 umol/kg; assay type: functional
Rattus norvegicus [28] = species: Rattus norvegicus; experiment: Low dose of compound giving significant reduction and increase in motor activity without pretreatment was determined; motor activity 58% of control was observed at the lowest dose; assay type: functional; summary of the method: as §2
Rattus norvegicus [29] = experiment: Half-maximal decrease of DOPA accumulation (no reserpine pretreatment) in the striatum of rat brain at dose 3.7 uM/kg; assay type: functional; design: scale not given: the % may be the effect or the level left; summary of the method: as §3
Rattus norvegicus [30] = species: Rattus norvegicus; experiment: High dose of compound giving significant reduction and increase in motor activity without pretreatment was determined; motor activity 92% of control was observed at the highest dose; assay type: functional; summary of the method: as §2
Rattus norvegicus [31] = experiment: Half-maximal decrease of DOPA accumulation (no reserpine pretreatment) in the limbic system of rat brain at dose 3.7 uM/kg; assay type: functional; design: scale not given: the % may be the effect or the level left; summary of the method: as §3
Rattus norvegicus [32] = species: Rattus norvegicus; experiment: Low dose of compound giving significant reduction and increase in motor activity without pretreatment was determined; motor activity 32% of control was observed at the lowest dose; assay type: functional; summary of the method: as §2
Rattus norvegicus [33] = experiment: Half-maximal decrease of DOPA accumulation (no reserpine pretreatment) in the limbic system of rat brain at dose 0.83 uM/kg; assay type: functional; design: scale not given: the % may be the effect or the level left; summary of the method: as §3
Rattus norvegicus [34] = experiment: Motor activity with reserpine pretreatment at dose 7.0 umol/kg; assay type: functional
Summary of the method: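 Test drug dissolved in saline, given sc in the neck (n = 4). Rats placed singly in motility meter cages immediately after dosing. Motor activity recorded as accumulated counts over 0–30 min and compared with controls.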

Rattus norvegicus [35] = experiment: Half-maximal decrease of DOPA accumulation (no reserpine pretreatment) in the limbic system of rat brain at dose 213 uM/kg; assay type: functional; design: scale not given: the % may be the effect or the level left; summary of the method: as §3
Rattus norvegicus [36] = species: Rattus norvegicus; experiment: Low dose of compound giving significant reduction and increase in motor activity without pretreatment was determined; motor activity 74% of control was observed at the lowest dose; assay type: functional; summary of the method: as §2
Rattus norvegicus [37] = experiment: Half-maximal decrease of DOPA accumulation (no reserpine pretreatment) in the striatum of rat brain at dose 27 uM/kg; assay type: functional; design: scale not given: the % may be the effect or the level left; summary of the method: as §3
Rattus norvegicus [38] = experiment: Motor activity with reserpine pretreatment at dose 213 uM/kg; assay type: functional
Rattus norvegicus [39] = experiment: Reduction of DOPA accumulation upon reserpine pretreatment in the corpus striatum of rat brain at a dose of 100 umol/kg; assay type: functional
Summary of the method: (§5)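 Test drug dissolved in saline, injected sc in the neck. 30 min later, NSD 1015 100 mg/kg given. Dopa measured in brain portions (limbic, striatal) and expressed as percent reduction from control levels. Student's t test used for statistics.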

Rattus norvegicus [40] = species: Rattus norvegicus; experiment: High dose of compound giving significant reduction and increase in motor activity without pretreatment was determined; motor activity 55% of control was observed at the highest dose; assay type: functional; summary of the method: as §2
Rattus norvegicus [41] = experiment: Reduction of DOPA accumulation upon reserpine pretreatment in the limbic system of rat brain at a dose of 100 umol/kg; assay type: functional; summary of the method: as §5
Rattus norvegicus [42] = experiment: Motor activity with reserpine pretreatment at dose 14 umol/kg; assay type: functional

CC(C)N1CCC[C@@H](c2cccc(O)c2)C1
Level (Rattus norvegicus [1]): 68 | Dose (Rattus norvegicus [2]): 0.2 µM/kg | Level (Rattus norvegicus [3]): 81 | Control (Rattus norvegicus [4]): 76% | Level (Rattus norvegicus [5]): 60 | Dose (Rattus norvegicus [6]): 13 µM/kg | Accumulated counts (Rattus norvegicus [7]): 38 | Control (Rattus norvegicus [8]): 74% | ED50 (Rattus norvegicus [9]): 0.45 µmol/kg | Level (Rattus norvegicus [10]): 51

CC(C)N1CCC[C@H](c2cccc(O)c2)C1
Level (Rattus norvegicus [11]): 70 | Level (Rattus norvegicus [1]): 89 | Control (Rattus norvegicus [12]): 85% | Dose (Rattus norvegicus [13]): 0.2 µM/kg | Level (Rattus norvegicus [3]): 74 | Accumulated counts (Rattus norvegicus [14]): 49 | ED50 (Rattus norvegicus [9]): 13 µmol/kg | Control (Rattus norvegicus [15]): 77% | Level (Rattus norvegicus [10]): 80

CCCN1CCC[C@H](c2cccc(O)c2)C1
Level (Rattus norvegicus [11]): 59 | Level (Rattus norvegicus [1]): 45 | Level (Rattus norvegicus [3]): 63 | Dose (Rattus norvegicus [16]): 1.6 µM/kg | Accumulated counts (Rattus norvegicus [17]): 78 | Dose (Rattus norvegicus [18]): 213 µM/kg | ED50 (Rattus norvegicus [9]): 1.3 µmol/kg | Level (Rattus norvegicus [10]): 52 | Control (Rattus norvegicus [19]): 81% | Control (Rattus norvegicus [20]): 86%

CN1CCC[C@H](c2cccc(O)c2)C1
ED50 (Rattus norvegicus [9]): 2.9 µmol/kg | Accumulated counts (Rattus norvegicus [21]): 88

CN1CCc2cccc3c2[C@H]1Cc1ccc(O)c(O)c1-3 [APOMORPHINE]
ED50 (Rattus norvegicus [22]): 0.19 µmol/kg | ED50 (Rattus norvegicus [9]): 0.22 µmol/kg

CN1CCC[C@@H](c2cccc(O)c2)C1
Control (Rattus norvegicus [23]): 48% | Dose (Rattus norvegicus [24]): 227 µM/kg | Control (Rattus norvegicus [25]): 51% | Accumulated counts (Rattus norvegicus [26]): 36 | ED50 (Rattus norvegicus [9]): 10 µmol/kg

Oc1cccc([C@H]2CCCNC2)c1
Accumulated counts (Rattus norvegicus [27]): 47 | ED50 (Rattus norvegicus [9]): 14 µmol/kg

CCCCN1CCC[C@H](c2cccc(O)c2)C1
Level (Rattus norvegicus [1]): 52 | Level (Rattus norvegicus [3]): 58 | Dose (Rattus norvegicus [28]): 3.7 µM/kg | Level (Rattus norvegicus [5]): 55 | ED50 (Rattus norvegicus [22]): 2.3 µmol/kg | Control (Rattus norvegicus [29]): 76% | Accumulated counts (Rattus norvegicus [14]): 180 | Dose (Rattus norvegicus [30]): 53 µM/kg | ED50 (Rattus norvegicus [9]): 2.2 µmol/kg | Control (Rattus norvegicus [31]): 72% | Level (Rattus norvegicus [10]): 52

CCCCN1CCC[C@@H](c2cccc(O)c2)C1
Level (Rattus norvegicus [1]): 142 | Dose (Rattus norvegicus [32]): 3.7 µM/kg | Level (Rattus norvegicus [3]): 118 | Control (Rattus norvegicus [33]): 84% | Level (Rattus norvegicus [5]): 91 | Accumulated counts (Rattus norvegicus [14]): 63 | ED50 (Rattus norvegicus [9]): 0.77 µmol/kg | Level (Rattus norvegicus [10]): 103

Oc1cccc([C@@H]2CCCN(CCc3ccccc3)C2)c1
Accumulated counts (Rattus norvegicus [34]): 71 | ED50 (Rattus norvegicus [9]): 0.13 µmol/kg

CCCN1CCC[C@@H](c2cccc(O)c2)C1 [PRECLAMOL]
Level (Rattus norvegicus [1]): 162 | Control (Rattus norvegicus [35]): 95% | Level (Rattus norvegicus [3]): 145 | Dose (Rattus norvegicus [24]): 213 µM/kg | Dose (Rattus norvegicus [36]): 0.8 µM/kg | Control (Rattus norvegicus [37]): 147% | Level (Rattus norvegicus [5]): 114 | ED50 (Rattus norvegicus [9]): 1.7 µmol/kg | Accumulated counts (Rattus norvegicus [38]): 12 | Level (Rattus norvegicus [10]): 100

Oc1cccc([C@@H]2CCCNC2)c1
Control (Rattus norvegicus [23]): 50% | Reduction (Rattus norvegicus [39]): 26% | Dose (Rattus norvegicus [40]): 227 µM/kg | Control (Rattus norvegicus [25]): 44% | Reduction (Rattus norvegicus [41]): 19%

Oc1cccc([C@H]2CCCN(CCc3ccccc3)C2)c1
Accumulated counts (Rattus norvegicus [42]): 26 | ED50 (Rattus norvegicus [9]): 6.9 µmol/kg
